The values below come from the RNAGym collection of RNA variant scans (doi:10.1126/science.aae0568).

This sample holds only a part of the variants without activity.

First the molecules themselves.
B1: tRNA (parent)
chain: GUUCCGUUGGCGUAAUGGUAACGCGUCUCCCUCCUAAGGAGAAGACUGCGGGUUCGAGUCCCGUACGGAACG

In this series the parent is B1. Nature of the series: yeast fitness relative to wild type (ratio to wild type); higher = fitter; tRNA-Arg(CCU), competitive growth, 37 C, YPD. Put shortly: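 Changes in genotype frequencies gave Darwinian fitness relative to wild type. Frequencies were read by 100-nucleotide paired-end sequencing of gene amplicons before and after pooled Saccharomyces cerevisiae strains, carrying tRNA-Arg(CCU) gene variants at the native locus, were competed in YPD at 37°C for 24 hours in six replicates. A genotype was kept only with ≥ 100 starting reads, and estimates < 0.5 were set to 0.5.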
As to GUUGCGUUGGCGUAAUGGUAACGCGUCUCCCUCCUAAGGAGACGACUGCGGGUUCGAGUCACGUACGGAACG [C4G A43C C61A], the yeast fitness was determined as 0.551. As to GUUGAGUUGGCGUAAUGGUAACGCGUAUCCCUCCUAAGGAGAAGACUGCGGGUUCGAGUCCCGUACGGAACG [C4G C5A C27A], the yeast fitness was 0.641.

For the variant GUUGCGUUGGCGUAAUGGUAACGCGUCUCCCUCCUAAGGAGUAGACUGCGGGUUCGAGUCCCGUACGCAACG [C4G A42U G68C], the yeast fitness was no more than 0.5. To GUUGCGUUGGCGUAAUGGUAACGCGUCUCCCUCCUAAGGAGAAGCCUGCGGGUUCGAGUCCCGUACGGAACG [C4G A45C] belongs 0.767; to GUUGCGUUGGCGUAAUGGUAACGCGUCUCCCUCCUAGGGAGAAGACUGCGAGUUCGGGUCCCGUACGGAACG [C4G A37G G51A A57G], 0.523; to GUUGCGUUGGCGUAAUGGUAACGCGUCUCCCUCCUUAGGAGAAGACUGCGGGUUCGAGUGCCGUACGGAACG [C4G A36U C60G], 0.655.

Take GUUGCGUUGGCGUAAUGGUAACGCGUCUCCCUCCUACGGAGAAGACUGCGGGUUCGAGUCCCGUACGGAACG [C4G A37C]: the yeast fitness amounted to 0.773. In the case of GUUGGGUUGGCGUAAUGGUAACGCGUCUCCCUCCUAAGGAGAAGACUGCGGGUUCAAGUCCCGUACGGCACG [C4G C5G G56A A69C], the yeast fitness is no more than 0.5. For the variant GUUGCGUUGGCGUAAUGGUAACGCGUCUCCCUCCUAAGGUGAAGAUUGCGGGUUCGAGUCCCGUACUGAACG [C4G A40U C46U G67U], the yeast fitness is 0.602.

As for GUUGCGUUGGCGUAAUGGUAACGCGUCUCCCUCCUAAGGUGCAGACUGCGGGUUCGAGUCGCGUACGGAACG [C4G A40U A42C C61G], the yeast fitness is no more than 0.5. To GUUGCGUUGGCGUAAUGGUAACGCGUCUCCCUCCUAAGGAGAAGUCUGCGGGUUCGAGUCCCGUACGGACCG [C4G A45U A70C] belongs 0.808; to GUUGCGUUGGCGUAAUGGUAACGCGUCUCCCUCCUAAGGAGAAGUCUGCGGGUUCGAGUCCUGUACGAAACG [C4G A45U C62U G68A], no more than 0.5; to GUUGCGUUGGCGUAAUGGUAACGCGUCUCCCUCCUAAGGUGCAGACUGCGGGUUCGGGUCCGGUACGGAACG [C4G A40U A42C A57G C62G], no more than 0.5. Take GUUGCGUUGGCGUAAUGGUAACGCGUCUCCCUCCUUAGGAGAAGACUGCGGGAUCGAGUCCCGUACGAGACG [C4G A36U U53A G68A A69G]: the yeast fitness is no more than 0.5. In the case of GUUGGGUUGGCGUAAUGGUAACGCGCCUCCCUCCUAAGGAGAGGACUGCGGGUUCGAGUCCCGUACGGAACG [C4G C5G U26C A43G], the yeast fitness was no more than 0.5. To GUUGGGUUGGCGUAAUGGUAACGCGUCUUCCUCCUAAGGAGAAGACUGCCGGUUCGAGACCCGUACGGAACG [C4G C5G C29U G50C U59A] belongs no more than 0.5; to GUUGCGUUGGCGUAAUGGUAACGCGUCUCCCUCCUAAGGAGAAGACUGCGGGUUCGUGGCCCGUACGGAACG [C4G A57U U59G], no more than 0.5. With GUUGCGUUGGCGUAAUGGUAACGCGUCUCCCUCCUAAGGAGAAGACUGCGGGUUCGAGUCCCGUACGGUACG [C4G A69U], the yeast fitness worked out at 0.775. To GUUGCGUUGGCGUAAUGGUAACGCGUCUCCCUCCUGAGGAGAAGACUACGGGUUCGAGUCCCGUACGGAACG [C4G A36G G48A] belongs 0.533; to GUUGCGUUGGCGUAAUGGUAACGCGUCUCCCUCCUAAGGAGAAGUCUGUGGGUUCGAGUCCCGUUCGGAACG [C4G A45U C49U A65U], no more than 0.5. The same measure for GUUGGGUUGGUGUAAUGGUAACGCGUCUCCCUCCUAAGGAGAAGACUGCGGGUUCAAGUCACGUACGGAACG [C4G C5G C11U G56A C61A]: no more than 0.5; for GUUGGGUUAGCGUAAUGGUAACGCGUCUCCCUCCUAAGGAGAAGACUGAGGGUUCGAGUCCCGUACGGAACG [C4G C5G G9A C49A]: 0.739; for GUUGCGUUGGCGUAAUGGUAACGCGUCUCCCUCCUAAGGAGAGGACUGCGGGUUCGAGUCCCGUACGGAACG [C4G A43G]: 0.729. As for GUUGCGUUGGCGUAAUGGUAACGCGUCUCCCUCCUAAGGAGAUGACUGCGGGUUCGAGUCCCGUACGGAACG [C4G A43U], the yeast fitness is 0.856. The same measure for GUUGCGUUGGCGUAAUGGUAACGCGUCUCCCUCCUAAGGUGCAGACUGCGGGUUCGAGUCCCGUAUGGAACG [C4G A40U A42C C66U]: 0.52. To GUUGAGUUGGCGUAAUGGAAACGGGUCUGCCUCCUAAGGAGAAGACUGCGGGUUCGAGUCCCGUACGGAACG [C4G C5A U19A C24G C29G] belongs no more than 0.5. As to GUUGCGUUGGCGUAAUGGUAACGCGUCUCCCUCCUAAGGUGAAGACUGCGGGUUCGAGUCCAGUACGGAACG [C4G A40U C62A], the yeast fitness was 0.638. With GUUGAGUUGGUGUAAUGCUAACGCGUCUCCCUCCUAAGGAGAAGAGUGCGGGUUCGAGUCCCGUACGGAACG [C4G C5A C11U G18C C46G], the yeast fitness was no more than 0.5. In the case of GUUGCGUUGGCGUAAUGGUAACGCGUCUCCCUCCUAAGGGGAAGUCUGCGGGUUCGAGUCCCGUACGGAACG [C4G A40G A45U], the yeast fitness was no more than 0.5. GUUGCGUUGGCGUAAUGGUAACGCGUCUCCCUCCUAAGGCGAAGACUGCGGGUUCGAGUCCCGUACGGAACG [C4G A40C]: the yeast fitness was determined as 0.811. The same measure for GUUGAGUUGGCGUAAUGGUAACGUGUCUCCCUCCUAAGGAGAAGACUGCGGGUUCGAGUCCCGUACGGAACG [C4G C5A C24U]: no more than 0.5.

For GUUGGGUUGGCGUUAUGGUAACGCGUCUCCCUCCUAAGGAGAAGACUGGGGGUUCGUGUCCCAUACAGAACG [C4G C5G A14U C49G A57U G63A G67A], the yeast fitness turned out to be 0.631. Consider GUUGCGUUGGCGUAAUGGUAACGCGUCUCCCUCCUGAGGAGAAGACUGCGGGUUCGAGCCCCGUACGGAACG [C4G A36G U59C], for which the yeast fitness came to 0.667. To GUUGGGUUGGCGUUAUGGUAACGCGUCUCCCUCCUAAGGAGAAGAGUGCGGGUUCGAGUCCCGUACGGUACG [C4G C5G A14U C46G A69U] belongs no more than 0.5. For GUUGCGUUGGCGUAAUGGUAACGCGUCUCCCUCCUUAGGAGAAGACUGCGGGUUCGAGUCCGGUACGGAACG [C4G A36U C62G], the yeast fitness was 0.54. To GUUGCGUUGGCGUAAUGGUAACGCGUCUCCCUCCUAAGGUGAAGUCUGCGGGUUCGAGUCCCGUACAGAACG [C4G A40U A45U G67A] belongs no more than 0.5; to GUUGCGUUGGCGUAAUGGUAACGCGUCUCCCUCCUAAGGAGAAGCCUGCGGGUUCGAGUCCCGUACGGUACG [C4G A45C A69U], 0.789.
